Screening results (PubChem BioAssay)
A selection: hits, their analogues and other compounds. The true share with any hit is near 3.5%.
RGS4 inh: inhibitors of human RGS4; HEK293 M3R/RGS4 inducible, Fluo-4 calcium flux; stronger effect = higher value; triggered by carbachol at its EC20; AID 463165; 310,000 tested, 0.45% active; B-score at 10 µM; P49798;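 active means B-score, a plate-corrected calcium signal, over three deviations above library mean, with baseline fluorescence within five deviations of library mean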;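 further: RGS4 expression induced by doxycycline in cells with stable M3 receptor; B-score is computed from the integrated fluorescence ratio over baseline after carbachol; higher B-score means a larger calcium signal and so more RGS4 inhibition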
Target sequence (P49798 whole entry, looked up): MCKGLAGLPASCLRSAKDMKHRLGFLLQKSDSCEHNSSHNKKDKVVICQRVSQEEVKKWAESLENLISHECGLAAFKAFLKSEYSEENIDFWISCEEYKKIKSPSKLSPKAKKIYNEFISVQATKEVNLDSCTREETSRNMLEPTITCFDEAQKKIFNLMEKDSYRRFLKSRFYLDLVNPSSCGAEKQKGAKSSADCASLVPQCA
MrgX1 antag: blocks BAM8-22 activation of human MrgX1 receptor; MRGX1-HEK293 calcium flux, Fluo-4, BAM8-22 antagonism; stronger effect = lower value; Q96LB2; AID 588676; 310,000 tested, 1.3% active; B-score at 10 µM;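 active means calcium-response B-score plate-corrected more than 3 library SD below zero, starting fluorescence within 5 deviations, no agonist response on first addition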;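 further: peak minus trough fluorescence over baseline after final BAM8-22 challenge near maximal dose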
Target sequence (Q96LB2 whole entry, looked up): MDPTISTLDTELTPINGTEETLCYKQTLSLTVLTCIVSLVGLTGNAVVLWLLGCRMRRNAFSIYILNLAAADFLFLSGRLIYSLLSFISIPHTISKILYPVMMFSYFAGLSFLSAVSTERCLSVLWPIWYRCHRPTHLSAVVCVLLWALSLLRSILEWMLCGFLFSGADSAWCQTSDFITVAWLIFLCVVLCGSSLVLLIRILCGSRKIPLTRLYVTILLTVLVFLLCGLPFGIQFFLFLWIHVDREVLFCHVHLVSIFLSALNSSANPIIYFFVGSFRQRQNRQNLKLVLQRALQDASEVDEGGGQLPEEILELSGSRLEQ
MrgX1 PAM: allosterically activates human MrgX1 receptor signaling | 310,000 tested, 0.63% active | AID 588675 | MrgX1-HEK293, Fluo-4 calcium flux, FDSS; stronger effect = higher value | B-score at 10 µM | Q96LB2;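 active means plate-corrected calcium response at least 3 library SD above typical, normal starting fluorescence, not activating the receptor alone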;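 further: compound read alongside a low EC10 to EC30 dose of BAM8-22 agonist; peak minus trough fluorescence over baseline measured at the second addition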
MrgX1 agonist: agonists of human MrgX1 receptor. Q96LB2. B-score at 10 µM. MrgX1-HEK293 cells, Fluo-4 calcium fluorescence, agonist mode; stronger effect = higher value. 310,000 tested, 0.44% active;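 active means calcium response B-score plate-corrected fluorescence ratio at least 3 library SD, with starting fluorescence B-score inside 5 SD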
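System – MrgX1-expressing HEK293 cells · Incubation – cells plated overnight, dye loaded 0.5 h 37 °C, 0.5 h room temperature · Technique – kinetic Fluo-4 NW fluorescence of intracellular calcium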
RGS4 act: potentiators or activators of RGS4. HEK293 M3R/inducible RGS4, carbachol calcium flux Fluo4; stronger effect = lower value. AID 463111. B-score at 10 µM. 310,000 tested, 0.92% active;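 active means B-score of the integrated calcium signal more than 4 SD below the library mean, with starting fluorescence not abnormally high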;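 further: negative B-score means reduced calcium response which marks RGS4 activation or potentiation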
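Assay system: Inducible-RGS4 HEK293 cells carrying M3 receptor | Schedule: Compound preincubation 20 min at room temperature before agonist | Signal: Kinetic calcium fluorescence imaging with Fluo4-AM dye, 2 µM | Read-out basis: B score from integrated fluorescence ratio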
RGS4 block valid: validation of RGS4 inhibitors; calcium response, % at 10 µM; 1,700 tested, 65% active; HEK293 M3R/RGS4, carbachol calcium Fluo-4 fluorescence; carbachol added at its EC20; 0 = buffer wells, 100 = carbachol control; shares compounds with RGS4 inh; AID 492999;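 active means duplicate-averaged calcium response above the buffer-only control mean plus 5 SD of those controls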;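 further: integrated fluorescence ratio F max minus min over baseline F0; higher response in RGS4-induced cells means RGS4 inhibition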
RGS4 uninduced: counter-screen for RGS4 inhibitors: effect in non-induced cells | shares compounds with RGS4 inh | HEK293 M3R non-induced, carbachol calcium Fluo-4; submaximal (EC20) carbachol stimulus; buffer wells 0%, carbachol control wells 100% | activity (percent), % at 10 µM | 1,900 tested, 20% active; call rule not given here;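 further: RGS4 induction absent so cells express M3R without RGS4; higher means more calcium signal and flags a non-specific hit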
RGS4 inh ctr2: signal in non-induced cells without carbachol, RGS4 inhibitor counter-screen; calcium response (agonist-mode artifact), % at 10 µM; 1,900 tested, 22% active; HEK293 M3R/RGS4 non-induced, Fluo-4 calcium, no carbachol; normalised: buffer wells 0%, carbachol wells 100%; AID 493001; shares compounds with RGS4 inh;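 active means duplicate-averaged calcium rise in uninduced cells above buffer wells' mean plus 5 SD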
Of the large screens only hits and unclear results are named; the others gave an inactive call (follow-up assays come after a bar, where shown).

c1ccc(Nc2nc(N3CCCC3)nc(N3CCOCC3)n2)cc1	none | RGS4 block valid inactive | RGS4 uninduced inactive | RGS4 inh ctr2 inactive
COc1cc2c(cc1OC)-c1cc(Nc3ccc(N(C)C)cc3)nc(=O)n1CC2	RGS4 inh 5.6 | RGS4 block valid 7.0% | RGS4 uninduced 36% | RGS4 inh ctr2 inactive
CCc1ccc2nc(NC(=O)c3cc(C)on3)sc2c1	RGS4 inh 6.4 | RGS4 block valid 25% | RGS4 uninduced 36% | RGS4 inh ctr2 inactive
Oc1c(Br)cc(Cl)cc1C=Nc1ccc(N2CCOCC2)cc1	none | RGS4 uninduced inactive | RGS4 inh ctr2 26%
CCOC(=O)Nc1ccc2c(CN3CCN(S(=O)(=O)c4ccccc4)CC3)cc(=O)oc2c1	none
COc1ccccc1CCCNC(=O)C1CCC(=O)N(CCc2ccc(Cl)cc2)C1 (stereo unspecified)	none
COc1ccc(Cl)cc1NC(=O)C(C)OC(=O)c1ccc(NS(=O)(=O)c2ccc3[nH]c(=O)[nH]c3c2)cc1 (stereo unspecified)	RGS4 inh 11 | RGS4 block valid 46% | RGS4 uninduced inactive | RGS4 inh ctr2 inactive
CCOc1cccc(CN2CCC(n3nccc3NC(=O)C3CC3)CC2)c1O	none
CCN(CC)c1ccc(N2C(=O)/C(=C\c3cccnc3)SC2=S)cc1	RGS4 inh 7.28 | RGS4 block valid inactive | RGS4 uninduced inactive | RGS4 inh ctr2 inactive
CC(=O)Nc1ccc(S(=O)(=O)Nc2cc(-c3ccccc3)nn2C)cc1	none
Cc1ccc(NC(=O)Cn2c(=O)c3cccn3c3ccccc32)cc1	none
CCOC(=O)C(C)n1cnc2c(nnn2Cc2ccc(C)cc2)c1=O (stereo unspecified)	none
Cc1ccc(C)c(S(=O)(=O)N2CCN(C(=O)C3CCN(C(=O)c4ccc(F)cc4)CC3)CC2)c1	none
O=C(C[n+]1cc(-c2ccccc2)n2c1CCC2)N1c2ccccc2Sc2ccccc21	none
CCOc1cccc(C2C(C(=O)c3ccc(C)o3)=C(O)C(=O)N2Cc2ccccc2)c1 (stereo unspecified)	RGS4 inh 4.7 (no result: MrgX1 antag, MrgX1 PAM, MrgX1 agonist) | RGS4 block valid 16% | RGS4 uninduced inactive | RGS4 inh ctr2 inactive
COc1ccc(C(=O)/C=C/c2ccccc2)c(O)c1	none | RGS4 block valid inactive | RGS4 uninduced inactive | RGS4 inh ctr2 inactive
COc1ccc(/C=C/C(=O)Nc2nc(C)c(C(=O)N(C)C)s2)cc1OC	none
CCSc1nc(N)c(C#N)c(-c2ccco2)c1C#N	RGS4 inh 6.5 | RGS4 block valid 7.0% | RGS4 uninduced inactive | RGS4 inh ctr2 inactive
O=C(N/N=C/c1cccs1)c1cc(-c2cccc3ccccc23)n[nH]1	none
O=[N+]([O-])c1ccc2nc(Cl)nc(-c3ccccc3)c2c1	none
O=c1c(O)c(-c2ccc(O)cc2)oc2cc(O)cc(O)c12	none | RGS4 uninduced inactive | RGS4 inh ctr2 inactive
N#Cc1ccc(C2=NC(C(F)(F)F)(C(F)(F)F)c3c(n(Cc4ccco4)c(=O)[nH]c3=O)N2)cc1	RGS4 inh 6.1, MrgX1 agonist 37 | RGS4 block valid 13% | RGS4 uninduced inactive | RGS4 inh ctr2 16%
Cc1nn(CC(=O)NCc2cccs2)c(=O)c2nn(-c3ccccc3)c(C)c12	none | RGS4 block valid inactive | RGS4 uninduced inactive | RGS4 inh ctr2 inactive
COc1ccccc1/C=C/C1C(C(=O)OCC(C)C)=C(C)N=C2SCCC(=O)N21 (stereo unspecified)	none
Cc1nc(N2CCCCC2C)c2c(C)c(C(=O)Nc3cccc(C(F)(F)F)c3)sc2n1 (stereo unspecified)	none
CCOC(=O)C1CCN(C(c2cc3ccc(C)c(C)c3[nH]c2=O)c2nnnn2C2CCCCC2)CC1 (stereo unspecified)	none | RGS4 block valid inactive | RGS4 uninduced inactive | RGS4 inh ctr2 19%
O=C(COC(=O)/C=C/c1cccs1)Nc1nc(-c2cccc(Br)c2)cs1	none | RGS4 block valid inactive | RGS4 uninduced inactive | RGS4 inh ctr2 12%
N#Cc1c(N2C(=O)Nc3ccccc3N2O)sc2c1CCCCCC2	RGS4 inh 5.24 | RGS4 block valid 15.5% | RGS4 uninduced 41.5% | RGS4 inh ctr2 inactive
N=C1/C(=C/c2cccn2Cc2ccc(F)cc2)C(=O)N=C2SC=CN12	none | RGS4 uninduced inactive | RGS4 inh ctr2 21%
CCOc1ccc(CCNC(=O)COC(=O)c2ccc(S(C)(=O)=O)cc2)cc1OCC	none
COc1ccc(OCC(=O)OC2CCCN(C)C2)cc1 (stereo unspecified)	none
CC1=CC(C)(C)N2C(=O)C3(C(C#N)=C(N)Oc4cc(O)ccc43)c3c(C)c(C)cc1c32 (stereo unspecified)	RGS4 inh 5.9 | RGS4 block valid 29% | RGS4 uninduced inactive | RGS4 inh ctr2 inactive
Cc1ccc(-c2nc3cnccn3c2Nc2ccccc2)o1	RGS4 inh 10 | RGS4 block valid inactive | RGS4 uninduced inactive | RGS4 inh ctr2 inactive
CC1(c2ccc(OC(F)F)cc2)NC(=O)N(CC(=O)Nc2ccc3[nH]c(=O)[nH]c3c2)C1=O (stereo unspecified)	none
Cc1cc(N=Cc2c(O)ccc3cc(Br)ccc23)no1	RGS4 inh 9.9 | RGS4 block valid inactive | RGS4 uninduced inactive | RGS4 inh ctr2 24%
COc1ccc(C(C(=O)NC2CCCCC2)N(C(=O)Cc2c[nH]c3ccccc23)c2ccccc2C)cc1OC (stereo unspecified)	none | RGS4 block valid inactive | RGS4 uninduced inactive | RGS4 inh ctr2 inactive
Cc1c(C(=O)OCc2nc3scc(-c4ccccc4)c3c(=O)[nH]2)cccc1[N+](=O)[O-]	none
O=C1c2cccc3cc([N+](=O)[O-])cc(c23)C(=O)N1c1ccccc1O	RGS4 inh 5.1 | RGS4 block valid 14% | RGS4 uninduced inactive | RGS4 inh ctr2 inactive
Cc1ccc(Cl)cc1N1CCN(C(=O)c2ccc(CS(=O)Cc3ccc(Cl)cc3)o2)CC1 (stereo unspecified)	none
CC(C)=Cc1oc2ccc([N+](=O)[O-])cc2c1N1CC(C)OC(C)C1 (stereo unspecified)	none
Cc1cc2oc(=O)cc(CN(C)Cc3ccccc3)c2cc1C(C)C	none
